# ChEMBL document CHEMBL3244084, “A study of the mechanism of halothane-induced liver necrosis. Role of covalent binding of halothane metabolites to liver proteins in the rat” (J Med Chem, 1977)
# Active and inactive are the calls of the source. No cut-off for these calls is given here.
# Columns and labels:
# Rattus norvegicus [1] = assay: Anesthetic activity in Sprague-Dawley rat assessed as duration of anesthesia at 4.6 mmol/kg, ip; assay type: functional, organism-based; conditions: tested as the 14C-labelled form
# In short: (§1)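 Male Sprague-Dawley rats, 100-120 g, fasted overnight before dosing, fed afterwards. Single ip dose of [1-14C]halothane in olive oil (diluted with unlabeled halothane; 50 µCi 14C/kg). Duration of anesthesia recorded in normal and phenobarbital-pretreated rats. Pretreatment was phenobarbital sodium 80 mg/kg ip in water for 3 days, with use on day 4. Six rats per group.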
# Rattus norvegicus [2] = assay: Toxicity in phenobarbital pretreated Sprague-Dawley rat assessed as liver necrosis at 23 mmol/kg, ip measured after 24 hrs; assay type: organism-based; conditions: in vivo
# Rattus norvegicus [3] = assay: Drug uptake in Sprague-Dawley rat assessed as radioactivity in lipid fraction at 4.6 to 23 mmol/kg, ip measured at 6 to 8 hrs by scintillation counting; assay type: ADME, organism-based; conditions: in vivo
# In short: (§2)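 Male Sprague-Dawley rats, 100-120 g, fasted overnight. [1-14C]Halothane in olive oil (50 µCi/kg) given ip at 4.6, 11.5 or 23.0 mmol/kg. Rats killed at 0.5-24 h. Lipid fraction isolated from 1 g liver by the Folch method; DNA fraction by the Irving-Veazey method; proteins handled as for binding. Radioactivity counted by liquid scintillation. Means of six rats.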
# Rattus norvegicus [4] = assay: Toxicity in phenobarbital pretreated Sprague-Dawley rat assessed as multiple, discrete foci of liver parenchymal cell necrosis at 23 mmol/kg, ip measured after 0.5 to 24 hrs by histopathological/light microscopy analysis (reference value: 0%); assay type: organism-based; conditions: in vivo
# In short: (§3)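 Normal or phenobarbital-pretreated male Sprague-Dawley rats dosed ip with [14C]halothane in olive oil; controls received the vehicle. Rats killed by cervical dislocation 0.5-24 h after dosing. Liver slices fixed in 10% buffered formalin (pH 7.0) and paraffin-embedded. 6-µm sections stained with H&E and read by light microscopy. Necrosis graded on a 0-4+ scale. Six rats per time point.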
# Rattus norvegicus [5] = assay: Toxicity in phenobarbital pretreated Sprague-Dawley rat assessed as serum glutamic pyruvic transaminase level in blood at 4.6 mmol/kg, ip measured after 0.5 to 24 hrs (reference value: 15 +/- 2 IU/L); assay type: organism-based; conditions: in vivo
# Rattus norvegicus [6] = assay: Toxicity in phenobarbital pretreated Sprague-Dawley rat assessed as multiple, discrete foci of liver parenchymal cell necrosis at 11.5 mmol/kg, ip measured after 0.5 to 24 hrs by histopathological/light microscopy analysis (reference value: 0%); assay type: organism-based; conditions: in vivo; in short: as §3
# Rattus norvegicus [7] = assay: Toxicity in phenobarbital pretreated Sprague-Dawley rat assessed as serum glutamic pyruvic transaminase level in blood at 11.5 mmol/kg, ip measured after 0.5 to 24 hrs (reference value: 15 +/- 2 IU/L); assay type: organism-based; conditions: in vivo
# Rattus norvegicus [8] = assay: Drug uptake in Sprague-Dawley rat assessed as radioactivity in lipid fraction at 4.6 to 23 mmol/kg, ip measured at 1 to 6 hrs by scintillation counting; assay type: ADME, organism-based; conditions: in vivo; in short: as §2
# Rattus norvegicus [9] = assay: Toxicity in Sprague-Dawley rat assessed as liver necrosis at 11.5 mmol/kg, ip measured after 4 to 24 hrs; assay type: organism-based; conditions: in vivo; in short: as §3
# Rattus norvegicus [10] = assay: Toxicity in Sprague-Dawley rat assessed as serum glutamic pyruvic transaminase level in blood at 11.5 mmol/kg, ip measured after 0.5 to 24 hrs (reference value: 14 +/- 2 IU/L); assay type: organism-based; conditions: in vivo
# Rattus norvegicus [11] = assay: Toxicity in phenobarbital pretreated Sprague-Dawley rat assessed as mortality at 4.6 mmol/kg, ip measured up to 24 hrs; assay type: organism-based; conditions: in vivo
# In short: (§4)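 Male Sprague-Dawley rats, 100-120 g, fasted overnight before dosing and fed afterwards. Some received phenobarbital sodium 80 mg/kg ip in water for 3 days and were used on day 4. [1-14C]halothane in olive oil, 50 µCi/kg, was given ip. Mortality was recorded over the sacrifice schedule of 0.5-24 h, with six rats per time point. Vehicle controls received olive oil.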
# Rattus norvegicus [12] = assay: Toxicity in phenobarbital pretreated Sprague-Dawley rat assessed as liver necrosis at 4.6 mmol/kg, ip measured after 0.5 to 24 hrs; assay type: organism-based; conditions: in vivo; in short: as §3
# Rattus norvegicus [13] = assay: Toxicity in phenobarbital pretreated Sprague-Dawley rat assessed as liver necrosis at 4.6 mmol/kg, ip measured after 0.5 to 24 hrs by histopathological/light microscopy analysis (reference value: 0%); assay type: organism-based; conditions: in vivo; in short: as §3
# Rattus norvegicus [14] = assay: Anesthetic activity in Sprague-Dawley rat assessed as duration of anesthesia at 23 mmol/kg, ip; assay type: functional; in short: as §1
# Rattus norvegicus [15] = assay: Toxicity in Sprague-Dawley rat assessed as mortality at 11.5 mmol/kg, ip measured up to 24 hrs; assay type: organism-based; conditions: in vivo; in short: as §4
# Rattus norvegicus [16] = assay: Toxicity in Sprague-Dawley rat assessed as liver necrosis at 4.6 mmol/kg, ip measured after 0.5 to 24 hrs; assay type: organism-based; conditions: in vivo; in short: as §3
# Rattus norvegicus [17] = assay: Toxicity in Sprague-Dawley rat assessed as liver necrosis at 11.5 mmol/kg, ip measured after 0.5 to 24 hrs by histopathological/light microscopy analysis (reference value: 0%); assay type: organism-based; conditions: in vivo; in short: as §3
# Rattus norvegicus [18] = assay: Toxicity in Sprague-Dawley rat assessed as mortality at 23 mmol/kg, ip measured up to 24 hrs; assay type: organism-based; conditions: in vivo; in short: as §4
# Rattus norvegicus [19] = assay: Toxicity in Sprague-Dawley rat assessed as liver necrosis at 23 mmol/kg, ip measured after 0.5 to 24 hrs by histopathological/light microscopy analysis (reference value: 0%); assay type: organism-based; conditions: in vivo; in short: as §3
# Rattus norvegicus [20] = assay: Drug uptake in Sprague-Dawley rat assessed as radioactivity in liver protein at 4.6 to 23 mmol/kg, ip measured up to 24 hrs by scintillation counting; assay type: ADME, organism-based; conditions: in vivo; in short: as §2
# Rattus norvegicus [21] = assay: Anesthetic activity in Sprague-Dawley rat assessed as duration of anesthesia at 11.5 mmol/kg, ip; assay type: functional; in short: as §1
# Rattus norvegicus [22] = assay: Toxicity in phenobarbital pretreated Sprague-Dawley rat assessed as mortality at 23 mmol/kg, ip measured up to 24 hrs; assay type: organism-based; conditions: in vivo; in short: as §4
# Rattus norvegicus [23] = assay: Toxicity in phenobarbital pretreated Sprague-Dawley rat assessed as serum glutamic pyruvic transaminase level in blood at 23 mmol/kg, ip measured after 0.5 to 24 hrs (reference value: 15 +/- 2 IU/L); assay type: organism-based; conditions: in vivo
# Liver [24] = assay: Protein binding in phenobarbital pretreated Sprague-Dawley rat liver protein at 4.6 to 23 mmol/kg, ip measured per mg of protein up to 24 hrs by scintillation counting; assay type: ADME, organism-based; conditions: in vivo
# In short: (§5)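 Male Sprague-Dawley rats, normal or phenobarbital-pretreated (80 mg/kg ip, 3 days), received ip [1-14C]halothane in olive oil (50 µCi/kg). Liver homogenized 1 g/3 ml water at 0 °C. Protein precipitate washed ten times with hot (60 °C) methanol-ether 3:1, then digested in 1 N NaOH and counted. Protein measured by Lowry against BSA. Result expressed as nmol halothane equivalents per mg protein. Blank from [14C]halothane added to control homogenate was subtracted. Six rats.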
# Rattus norvegicus [25] = assay: Toxicity in Sprague-Dawley rat assessed as serum glutamic pyruvic transaminase level in blood at 4.6 mmol/kg, ip measured after 0.5 to 24 hrs (reference value: 14 +/- 2 IU/L); assay type: organism-based; conditions: in vivo
# Rattus norvegicus [26] = assay: Toxicity in Sprague-Dawley rat assessed as liver necrosis at 23 mmol/kg, ip measured after 4 to 24 hrs; assay type: organism-based; conditions: in vivo; in short: as §3
# Rattus norvegicus [27] = assay: Toxicity in phenobarbital pretreated Sprague-Dawley rat assessed as liver necrosis at 11.5 mmol/kg, ip measured after 24 hrs; assay type: organism-based; conditions: in vivo
# Liver [28] = assay: Protein binding in Sprague-Dawley rat liver protein at 4.6 to 23 mmol/kg, ip measured per mg of protein up to 24 hrs by scintillation counting; assay type: ADME, organism-based; conditions: in vivo; in short: as §5
# Rattus norvegicus [29] = assay: Drug uptake in Sprague-Dawley rat assessed as radioactivity in DNA fraction at 4.6 to 23 mmol/kg, ip measured up to 24 hrs by scintillation counting; assay type: ADME, organism-based; conditions: in vivo; in short: as §2
# Rattus norvegicus [30] = assay: Toxicity in Sprague-Dawley rat assessed as serum glutamic pyruvic transaminase level in blood at 23 mmol/kg, ip measured after 0.5 to 24 hrs (reference value: 14 +/- 2 IU/L); assay type: organism-based; conditions: in vivo
# Rattus norvegicus [31] = assay: Toxicity in phenobarbital pretreated Sprague-Dawley rat assessed as mortality at 11.5 mmol/kg, ip measured up to 24 hrs; assay type: organism-based; conditions: in vivo; in short: as §4
# Rattus norvegicus [32] = assay: Toxicity in Sprague-Dawley rat assessed as mortality at 4.6 mmol/kg, ip measured up to 24 hrs; assay type: organism-based; conditions: in vivo; in short: as §4
# Rattus norvegicus [33] = assay: Toxicity in Sprague-Dawley rat assessed as liver necrosis at 4.6 mmol/kg, ip measured after 0.5 to 24 hrs by histopathological/light microscopy analysis (reference value: 0%); assay type: organism-based; conditions: in vivo; in short: as §3
smiles,measurement,setting,value
FC(F)(F)C(Cl)Br (stereo not drawn),Activity,Rattus norvegicus [1],inactive
F[14C](F)(F)C(Cl)Br (stereo not drawn),Activity,Rattus norvegicus [2],Toxic
same,Drug uptake,Rattus norvegicus [3],Not Active
same,Activity,Rattus norvegicus [4],6%
same,Activity,Rattus norvegicus [5],19 IU/L
same,Activity,Rattus norvegicus [6],< 6%
same,Activity,Rattus norvegicus [7],37 IU/L
same,Drug uptake,Rattus norvegicus [8],Active
same,Activity,Rattus norvegicus [9],Non-toxic
same,Activity,Rattus norvegicus [10],18 IU/L
same,Activity,Rattus norvegicus [11],Non-toxic
same,Activity,Rattus norvegicus [12],Non-toxic
same,Activity,Rattus norvegicus [13],0%
same,Time,Rattus norvegicus [14],3.75 h
same,Activity,Rattus norvegicus [15],Non-toxic
same,Activity,Rattus norvegicus [16],Non-toxic
same,Activity,Rattus norvegicus [17],0%
same,Activity,Rattus norvegicus [18],Non-toxic
same,Activity,Rattus norvegicus [19],0%
same,Drug uptake,Rattus norvegicus [20],Active
same,Time,Rattus norvegicus [21],1.92 h
same,Activity,Rattus norvegicus [22],Non-toxic
same,Activity,Rattus norvegicus [23],58 IU/L
same,PB,Liver [24],> 2 nmol/mg
same,Activity,Rattus norvegicus [25],16 IU/L
same,Activity,Rattus norvegicus [26],Non-toxic
same,Activity,Rattus norvegicus [27],Toxic
same,PB,Liver [28],0.8 nmol/mg
same,Drug uptake,Rattus norvegicus [29],Not Active
same,Activity,Rattus norvegicus [30],18 IU/L
same,Activity,Rattus norvegicus [31],Non-toxic
same,Activity,Rattus norvegicus [32],Non-toxic
same,Activity,Rattus norvegicus [33],0%
